Reference: ChEMBL document CHEMBL1131341, “Orally active antimalarial 3-substituted trioxanes: new synthetic methodology and biological evaluation” (J Med Chem, 1998)

Experiments:
[1] = test system: Plasmodium falciparum; assay: In vitro antimalarial activity in chloroquine-sensitive Plasmodium falciparum NF54; type: functional, organism-based
In short: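 IC50 (nM) was measured against cultured parasites in quadruplicate and derived from fitted dose-response curves with R² ≥0.989.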

[2] = test system: Plasmodium berghei; assay: Effective in vivo dose ED50 against Plasmodium berghei N after subcutaneous dose at 1,3,10 or 30 mg/kg/day, n=5; type: functional; conditions: sc
In short: (§1)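 Mice infected with chloroquine-sensitive P. berghei (N) were dosed daily for 4 days at 1, 3, 10 and 30 mg/kg, with five mice per dose regimen. The ED values were derived from these four dose levels.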

[3] = test system: Plasmodium berghei; assay: Effective in vivo dose ED50 against Plasmodium berghei N after oral dose at 1,3,10 or 30 mg/kg/day, n=5; type: functional; in short: as §1
[4] = test system: Plasmodium berghei; assay: Effective in vivo dose ED90 against Plasmodium berghei N on oral administration; type: functional; in short: as §1

| Structure (SMILES) | IC50 [1] [nM] | ED50 [2] [mg/kg] | ED50 [3] [mg/kg] | ED90 [4] [µM/kg] |
| --- | --- | --- | --- | --- |
| CO[C@@H]1O[C@]2(c3ccc(F)cc3)CC[C@H]3CCCCC31OO2 | 65 | – | – | – |
| CO[C@H]1O[C@]2(c3ccc(COC(C)=O)cc3)CC[C@H]3CCCCC31OO2 | 20 | 2.8 | 14 | 22 |
| COc1ccc([C@@]23CC[C@H]4CCCCC4(OO2)C(OC)O3)cc1 (some centres not stated) | > 2500 | – | – | – |
| CO[C@H]1O[C@]2(c3ccc(Cl)cc3)CC[C@H]3CCCCC31OO2 | 55 | – | – | – |
| CO[C@H]1O[C@]2(c3ccc(C(F)(F)F)cc3)CC[C@H]3CCCCC31OO2 | 53 | – | – | – |
| CO[C@H]1O[C@]2(c3ccc(COCc4ccc(F)cc4)cc3)CC[C@H]3CCCCC31OO2 | 23 | 3.5 | 3.8 | 6.8 |
| CO[C@H]1O[C@]2(c3ccc(CO)cc3)CC[C@H]3CCCCC31OO2 | 15 | 3.4 | 5.5 | 12 |
| CO[C@@H]1O[C@]2(c3ccc(COC(C)=O)cc3)CC[C@H]3CCCCC31OO2 | 44 | – | – | – |
| CO[C@@H]1O[C@]2(c3ccc(CO)cc3)CC[C@H]3CCCCC31OO2 | 78 | – | – | – |
| CO[C@@H]1O[C@]2(c3ccc(-c4ccccc4)cc3)CC[C@H]3CCCCC31OO2 | 76 | – | – | – |
| CO[C@H]1O[C@]2(c3ccc(-c4ccccc4)cc3)CC[C@H]3CCCCC31OO2 | 68 | – | – | – |
| CO[C@H]1O[C@]2(CCC(F)(F)F)CC[C@H]3CCCCC31OO2 | 84 | – | – | – |
| CO[C@H]1O[C@]2(CF)CC[C@H]3CCCCC31OO2 | 160 | – | – | – |
| CO[C@H]1O[C@]2(c3ccc(F)cc3C)CC[C@H]3CCCC[C@@]31OO2 | 34 | – | – | – |
| CO[C@@H]1O[C@]2(c3ccc(Cl)cc3)CC[C@H]3CCCCC31OO2 | 49 | – | – | – |
| CCN(CC)CCCC(C)Nc1ccnc2cc(Cl)ccc12 (configuration not stated) [CHLOROQUINE] | – | 1 | 1.2 | – |

| Structure (SMILES) | IC50 [1] [nM] | ED50 [2] [mg/kg] | ED50 [3] [mg/kg] | ED90 [4] [µM/kg] |
| --- | --- | --- | --- | --- |
| CO[C@H]1O[C@]2(c3ccc(F)cc3)CC[C@H]3CCCCC31OO2 | 30 | 6.8 | 10 | 23 |
| CO[C@@H]1O[C@]2(c3ccc(F)cc3C)CC[C@H]3CCCC[C@@]31OO2 | 99 | – | – | – |
| CO[C@@H]1O[C@]2(c3cccc4ccccc34)CC[C@H]3CCCCC31OO2 | 170 | – | – | – |
| COCc1ccc([C@@]23CC[C@H]4CCCCC4(OO2)[C@H](OC)O3)cc1 | 39 | – | – | – |
| CO[C@H]1O[C@]2(C)CC[C@H]3CCCCC31OO2 | 960 | – | – | – |
| C[C@@H]1CC[C@H]2[C@@H](C)C(=O)O[C@@H]3O[C@@]4(C)CC[C@@H]1[C@]32OO4 [ARTEMISININ] | 9.2 | 3 | 8.5 | – |
| CO[C@@H]1O[C@@]2(c3ccccc3)OOC13CCCC[C@@H]3CC2C (some centres not stated) | 21 | – | – | – |
| COCc1ccc([C@@]23CC[C@H]4CCCCC4(OO2)[C@@H](OC)O3)cc1 | 51 | – | – | – |
| CO[C@@H]1O[C@]2(CF)CC[C@H]3CCCCC31OO2 | 320 | – | – | – |
| CO[C@@H]1O[C@]2(c3ccc(C(F)(F)F)cc3)CC[C@H]3CCCCC31OO2 | 39 | – | – | – |
| CO[C@@H]1O[C@]2(c3ccco3)CC[C@H]3CCCCC31OO2 | 600 | – | – | – |
| COC(=O)OCc1ccc([C@@]23CC[C@H]4CCCCC4(OO2)[C@H](OC)O3)cc1 | 79 | – | – | – |
| CO[C@@H]1O[C@]2(c3ccccc3)CC[C@H]3CCCCC31OO2 | 110 | – | – | – |
| CO[C@@H]1O[C@]2(c3ccc(COCc4ccc(F)cc4)cc3)CC[C@H]3CCCCC31OO2 | 42 | – | – | – |
| CO[C@H]1O[C@]2(c3ccccc3)CC[C@H]3CCCCC31OO2 | 38 | – | – | – |
| CO[C@H]1O[C@]2(c3cccc4ccccc34)CC[C@H]3CCCCC31OO2 | 44 | – | – | – |
